In ChEMBL document CHEMBL2321812 (J Med Chem, 2013):
Active and inactive are the calls of the source. The calls are words filed in the database; no cut-off is given here.

Assays:
Cytochrome P450 3A4 = Cytochrome P450 3A4 (Homo sapiens, UniProt P08684); assay: Inhibition of CYP3A4 (unknown origin)
[1] = Cmax in female ICR mouse at 5 mg/kg, ip; type: ADME, organism-based; set-up: dose 5 mg/kg, route intraperitoneal; conditions: in vivo
Outline: (§1)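 Male and female ICR mice (18.2-26.0 g) got 5 mg/kg i.p. in 5% DMSO/50% PEG400/45% saline. Terminal cardiac blood was drawn after CO2 euthanasia at 5, 15, 30 min and 1, 2, 4, 8, 24 h.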

[2] = molecular target: Poly [ADP-ribose] polymerase 1 (Homo sapiens) (UniProt P09874); assay: Inhibition of PARP1 (unknown origin) up to 20 uM by NAD+-dependent autopoly(ADP ribosyl)lation assay
Sequence of Poly [ADP-ribose] polymerase 1 (Homo sapiens) (P09874 whole entry): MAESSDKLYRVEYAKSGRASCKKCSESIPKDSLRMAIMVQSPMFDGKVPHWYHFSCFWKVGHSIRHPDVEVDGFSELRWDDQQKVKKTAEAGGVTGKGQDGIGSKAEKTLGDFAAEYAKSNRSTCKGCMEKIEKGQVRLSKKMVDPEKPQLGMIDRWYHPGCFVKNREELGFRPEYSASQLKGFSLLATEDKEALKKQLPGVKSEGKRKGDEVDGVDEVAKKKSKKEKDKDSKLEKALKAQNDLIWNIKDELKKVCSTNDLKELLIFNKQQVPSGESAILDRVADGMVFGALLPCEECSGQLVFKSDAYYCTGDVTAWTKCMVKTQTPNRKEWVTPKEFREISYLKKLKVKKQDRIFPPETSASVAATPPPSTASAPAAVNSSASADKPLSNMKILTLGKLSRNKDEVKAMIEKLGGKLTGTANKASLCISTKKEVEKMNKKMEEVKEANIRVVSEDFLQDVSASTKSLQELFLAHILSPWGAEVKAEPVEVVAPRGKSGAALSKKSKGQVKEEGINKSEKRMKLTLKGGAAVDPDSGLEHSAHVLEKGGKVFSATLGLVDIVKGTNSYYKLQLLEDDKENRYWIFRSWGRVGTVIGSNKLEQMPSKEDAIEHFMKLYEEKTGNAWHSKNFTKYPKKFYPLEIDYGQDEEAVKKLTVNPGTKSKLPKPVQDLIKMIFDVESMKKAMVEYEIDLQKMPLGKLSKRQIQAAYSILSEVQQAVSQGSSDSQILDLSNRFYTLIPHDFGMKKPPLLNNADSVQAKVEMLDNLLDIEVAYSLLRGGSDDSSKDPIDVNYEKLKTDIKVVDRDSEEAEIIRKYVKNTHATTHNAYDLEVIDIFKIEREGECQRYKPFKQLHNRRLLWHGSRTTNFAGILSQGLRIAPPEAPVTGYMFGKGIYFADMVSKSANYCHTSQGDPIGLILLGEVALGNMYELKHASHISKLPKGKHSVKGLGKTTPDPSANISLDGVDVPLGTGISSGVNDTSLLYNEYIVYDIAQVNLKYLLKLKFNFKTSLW
Outline: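 PARP1 was tested with a chemiluminescent poly(ADP-ribosyl)ation assay kit over a range of concentrations. Each point was run in duplicate and the experiment was done twice. Luminescence was read and IC50 was fitted to a Langmuir binding isotherm.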

[3] = Bioavailability in female ICR mouse measured from AUC (0 to infinity) at 5 mg/kg, ip; type: ADME, organism-based; conditions: in vivo
Outline: (§2)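 Intraperitoneal dosing was 5 mg/kg, referenced to 1 mg/kg i.v., both in 5% DMSO/50% PEG400/45% saline, in male and female ICR mice. Plasma was sampled from 5 min to 24 h and measured by HPLC-MS/MS.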

[4] = Bioavailability in male ICR mouse measured from AUC (0 to infinity) at 5 mg/kg, ip; type: ADME, organism-based; conditions: in vivo; outline: as §2
[5] = Oral bioavailability in female ICR mouse measured from AUC (0 to infinity) at 5 mg/kg; type: ADME, organism-based; conditions: in vivo
Outline: (§3)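 Oral 5 mg/kg (10% NMP/60% PEG400/30% saline, after 10-15 h fast) was compared with 1 mg/kg i.v. (5% DMSO/50% PEG400/45% saline) in male and female ICR mice. Plasma from 5 min to 24 h was measured by HPLC-MS/MS.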

[6] = Oral bioavailability in male ICR mouse measured from AUC (0 to infinity) at 5 mg/kg; type: ADME, organism-based; conditions: in vivo; outline: as §3
Mus musculus [7] = assay: Bioavailability in female ICR mouse measured from AUC (0 to t) at 5 mg/kg, ip; type: ADME, organism-based; conditions: in vivo; outline: as §2
Mus musculus [8] = assay: Bioavailability in male ICR mouse measured from AUC (0 to t) at 5 mg/kg, ip; type: ADME, organism-based; conditions: in vivo; outline: as §2
[9] = Oral bioavailability in female ICR mouse measured from AUC (0 to t) at 5 mg/kg; type: ADME, organism-based; conditions: in vivo; outline: as §3
[10] = Oral bioavailability in male ICR mouse measured from AUC (0 to t) at 5 mg/kg; type: ADME, organism-based; conditions: in vivo; outline: as §3
[11] = Mean residence time (0 to infinity) in female ICR mouse at 5 mg/kg, ip; type: ADME, organism-based; set-up: dose 5 mg/kg, route intraperitoneal; conditions: in vivo; outline: as §1
[12] = Mean residence time (0 to infinity) in male ICR mouse at 5 mg/kg, ip; type: ADME, organism-based; set-up: dose 5 mg/kg, route intraperitoneal; conditions: in vivo; outline: as §1
[13] = Mean residence time (0 to infinity) in female ICR mouse at 5 mg/kg, po; type: ADME, organism-based; set-up: dose 5 mg/kg, route oral; conditions: in vivo
Outline: (§4)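 Oral gavage at 5 mg/kg in 10% NMP/60% PEG400/30% saline to overnight-fasted (10-15 h) male and female ICR mice (18.2-26.0 g). Blood was taken by cardiac puncture after CO2 euthanasia at 5, 15, 30 min and 1, 2, 4, 8, 24 h.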

[14] = Mean residence time (0 to infinity) in male ICR mouse at 5 mg/kg, po; type: ADME, organism-based; set-up: dose 5 mg/kg, route oral; conditions: in vivo; outline: as §4
[15] = Mean residence time (0 to infinity) in male ICR mouse at 1 mg/kg, iv; type: ADME, organism-based; set-up: dose 1 mg/kg, route intravenous; conditions: in vivo
Outline: (§5)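 Single 1 mg/kg i.v. injection to male and female ICR mice (18.2-26.0 g) in 5% DMSO/50% PEG400/45% saline. Blood was taken by cardiac puncture after CO2 euthanasia at 5, 15, 30 min and 1, 2, 4, 8, 24 h post dose.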

[16] = Mean residence time (0 to infinity) in female ICR mouse at 1 mg/kg, iv; type: ADME, organism-based; set-up: dose 1 mg/kg, route intravenous; conditions: in vivo; outline: as §5
[17] = Clearance in female ICR mouse at 1 mg/kg, iv; type: ADME, organism-based; set-up: dose 1 mg/kg, route intravenous; conditions: in vivo; outline: as §5
[18] = Apparent volume of distribution in female ICR mouse at 1 mg/kg, iv; type: ADME, organism-based; set-up: dose 1 mg/kg, route intravenous; conditions: in vivo, read-out: Vz; outline: as §5
[19] = Clearance in male ICR mouse at 1 mg/kg, iv; type: ADME, organism-based; set-up: dose 1 mg/kg, route intravenous; conditions: in vivo; outline: as §5
[20] = Apparent volume of distribution in male ICR mouse at 1 mg/kg, iv; type: ADME, organism-based; set-up: dose 1 mg/kg, route intravenous; conditions: in vivo, read-out: Vz; outline: as §5
[21] = AUC (0 to infinity) in female ICR mouse at 5 mg/kg, ip; type: ADME, organism-based; set-up: time infinity, dose 5 mg/kg, route intraperitoneal; conditions: plasma; outline: as §1
[22] = AUC (0 to infinity) in female ICR mouse at 5 mg/kg, po; type: ADME, organism-based; set-up: time infinity, dose 5 mg/kg, route oral; conditions: plasma; outline: as §4
[23] = AUC (0 to infinity) in male ICR mouse at 5 mg/kg, ip; type: ADME, organism-based; set-up: time infinity, dose 5 mg/kg, route intraperitoneal; conditions: plasma; outline: as §1
[24] = AUC (0 to infinity) in female ICR mouse at 1 mg/kg, iv; type: ADME, organism-based; set-up: time infinity, dose 1 mg/kg, route intravenous; conditions: plasma; outline: as §5
[25] = AUC (0 to infinity) in male ICR mouse at 5 mg/kg, po; type: ADME, organism-based; set-up: time infinity, dose 5 mg/kg, route oral; conditions: plasma; outline: as §4
[26] = AUC (0 to infinity) in male ICR mouse at 1 mg/kg, iv; type: ADME, organism-based; set-up: time infinity, dose 1 mg/kg, route intravenous; conditions: plasma; outline: as §5
[27] = AUC (0 to t) in female ICR mouse at 5 mg/kg, ip; type: ADME, organism-based; set-up: dose 5 mg/kg, route intraperitoneal; conditions: plasma; outline: as §1
[28] = AUC (0 to t) in female ICR mouse at 5 mg/kg, po; type: ADME, organism-based; set-up: dose 5 mg/kg, route oral; conditions: plasma; outline: as §4
[29] = AUC (0 to t) in male ICR mouse at 5 mg/kg, ip; type: ADME, organism-based; set-up: dose 5 mg/kg, route intraperitoneal; conditions: plasma; outline: as §1
[30] = AUC (0 to t) in male ICR mouse at 1 mg/kg, iv; type: ADME, organism-based; set-up: dose 1 mg/kg, route intravenous; conditions: plasma; outline: as §5
[31] = AUC (0 to t) in female ICR mouse at 1 mg/kg, iv; type: ADME, organism-based; set-up: dose 1 mg/kg, route intravenous; conditions: plasma; outline: as §5
[32] = AUC (0 to t) in male ICR mouse at 5 mg/kg, po; type: ADME, organism-based; set-up: dose 5 mg/kg, route oral; conditions: plasma; outline: as §4
[33] = Cmax in male ICR mouse at 5 mg/kg, ip; type: ADME, organism-based; set-up: dose 5 mg/kg, route intraperitoneal; conditions: in vivo; outline: as §1
[34] = Cmax in female ICR mouse at 5 mg/kg, po; type: ADME, organism-based; set-up: dose 5 mg/kg, route oral; conditions: in vivo; outline: as §4
[35] = Cmax in male ICR mouse at 5 mg/kg, po; type: ADME, organism-based; set-up: dose 5 mg/kg, route oral; conditions: in vivo; outline: as §4
[36] = Cmax in female ICR mouse at 1 mg/kg, iv; type: ADME, organism-based; set-up: dose 1 mg/kg, route intravenous; conditions: in vivo; outline: as §5
[37] = Cmax in male ICR mouse at 1 mg/kg, iv; type: ADME, organism-based; set-up: dose 1 mg/kg, route intravenous; conditions: in vivo; outline: as §5
[38] = Tmax in female ICR mouse at 5 mg/kg, ip; type: ADME, organism-based; set-up: dose 5 mg/kg, route intraperitoneal; conditions: in vivo; outline: as §1
[39] = Tmax in male ICR mouse at 5 mg/kg, ip; type: ADME, organism-based; set-up: dose 5 mg/kg, route intraperitoneal; conditions: in vivo; outline: as §1
[40] = Tmax in female ICR mouse at 5 mg/kg, po; type: ADME, organism-based; set-up: dose 5 mg/kg, route oral; conditions: in vivo; outline: as §4
[41] = Tmax in male ICR mouse at 5 mg/kg, po; type: ADME, organism-based; set-up: dose 5 mg/kg, route oral; conditions: in vivo
Outline: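 Male and female ICR mice (18.2-26.0 g), fasted overnight (10-15 h) before oral dosing; single gavage at 5 mg/kg in 10% NMP, 60% PEG400, 30% saline. Blood taken by cardiac puncture after CO2 euthanasia at 5, 15, 30 min and 1, 2, 4, 8, 24 h. Heparinised plasma assayed by HPLC-MS/MS. Tmax is the time to reach Cmax.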

[42] = Tmax in female ICR mouse at 1 mg/kg, iv; type: ADME, organism-based; set-up: dose 1 mg/kg, route intravenous; conditions: in vivo; outline: as §5
[43] = Half life in female ICR mouse at 5 mg/kg, ip; type: ADME, organism-based; set-up: dose 5 mg/kg, route intraperitoneal; conditions: in vivo; outline: as §1
[44] = Tmax in male ICR mouse at 1 mg/kg, iv; type: ADME, organism-based; set-up: dose 1 mg/kg, route intravenous; conditions: in vivo; outline: as §5
[45] = Half life in female ICR mouse at 5 mg/kg, po; type: ADME, organism-based; set-up: dose 5 mg/kg, route oral; conditions: in vivo; outline: as §4
[46] = Half life in male ICR mouse at 5 mg/kg, ip; type: ADME, organism-based; set-up: dose 5 mg/kg, route intraperitoneal; conditions: in vivo; outline: as §1
[47] = Half life in male ICR mouse at 5 mg/kg, po; type: ADME, organism-based; set-up: dose 5 mg/kg, route oral; conditions: in vivo; outline: as §4
[48] = Half life in female ICR mouse at 1 mg/kg, iv; type: ADME, organism-based; set-up: dose 1 mg/kg, route intravenous; conditions: in vivo; outline: as §5

Sequence of Cytochrome P450 3A4 (P08684 whole entry): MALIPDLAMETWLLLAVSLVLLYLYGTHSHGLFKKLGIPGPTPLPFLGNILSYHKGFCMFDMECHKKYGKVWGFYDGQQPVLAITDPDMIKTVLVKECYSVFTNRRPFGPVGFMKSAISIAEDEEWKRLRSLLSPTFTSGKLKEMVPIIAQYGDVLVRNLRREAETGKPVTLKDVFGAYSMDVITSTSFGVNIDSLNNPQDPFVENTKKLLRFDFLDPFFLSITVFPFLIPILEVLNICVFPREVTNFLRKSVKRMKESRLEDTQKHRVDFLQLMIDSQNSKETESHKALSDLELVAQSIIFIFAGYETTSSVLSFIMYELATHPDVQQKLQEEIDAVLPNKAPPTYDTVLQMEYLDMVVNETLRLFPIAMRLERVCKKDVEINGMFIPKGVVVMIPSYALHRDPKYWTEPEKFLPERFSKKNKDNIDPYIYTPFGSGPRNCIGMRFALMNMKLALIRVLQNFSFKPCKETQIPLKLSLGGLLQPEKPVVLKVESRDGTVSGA

IC50 (Cytochrome P450 3A4): > 25 µM
Cmax [1]: 2660 ng/mL
inhibition [2]: inactive
bioavailability [3]: 122%
bioavailability [4]: 133%
bioavailability [5]: 59%
bioavailability [6]: 99%
F (Mus musculus [7]): 152%
F (Mus musculus [8]): 157%
bioavailability [9]: 72.7%
bioavailability [10]: 116%
MRT inf [11]: 4.6 h
MRT inf [12]: 4.8 h
MRT inf [13]: 5.1 h
MRT inf [14]: 5.1 h
MRT inf [15]: 4.1 h
MRT inf [16]: 4.8 h
clearance [17]: 7.17 mL/min/kg
Vd [18]: 2.2 L/kg
clearance [19]: 10 mL/min/kg
Vd [20]: 2.7 L/kg
AUC(0-inf) [21]: 14100 ng·h/mL
AUC(0-inf) [22]: 6750 ng·h/mL
AUC(0-inf) [23]: 11200 ng·h/mL
AUC(0-inf) [24]: 2300 ng·h/mL
AUC(0-inf) [25]: 8270 ng·h/mL
AUC(0-inf) [26]: 1680 ng·h/mL
AUC(0-t) [27]: 14100 ng·h/mL
AUC(0-t) [28]: 6740 ng·h/mL
AUC(0-t) [29]: 11200 ng·h/mL
AUC(0-t) [30]: 1420 ng·h/mL
AUC(0-t) [31]: 1850 ng·h/mL
AUC(0-t) [32]: 8250 ng·h/mL
Cmax [33]: 2360 ng/mL
Cmax [34]: 871 ng/mL
Cmax [35]: 967 ng/mL
Cmax [36]: 462 ng/mL
Cmax [37]: 434 ng/mL
Tmax [38]: 30 min
Tmax [39]: 30 min
Tmax [40]: 2 h
Tmax [41]: 15 min
Tmax [42]: 30 min
half-life [43]: 164 min
Tmax [44]: 15 min
half-life [45]: 158 min
half-life [46]: 173 min
half-life [47]: 156 min
half-life [48]: 208 min
SMILES: CS(=O)(=O)c1ccc(-c2nnc(/C=C/c3nnc(-c4ccc(C#N)cc4)o3)n2-c2ccccc2Cl)nc1
